Fam108B counter: mouse Fam108B serine hydrolase inhibitors, primary screen, counter-screen for RBBP9 inhibitor project, biochemical, fluorescence polarization. recombinant Fam108B, FP-Rh probe fluorescence polarization. inhibition, % at 9.51 µM. 0.33% of 300,000 active. AID 1947, 2009;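 active = inhibition above the screen mean inhibition plus 3 SD, computed separately per campaign, cut at about 18% in these data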;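 note: inhibitors lower polarization as less probe binds the enzyme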
PRMT1 inh: PRMT1 methyltransferase inhibitors, primary screen, biochemical, fluorescence polarization | AID 652257, 2013 | 1.3% of 370,000 active | recombinant PRMT1, activity-based probe fluorescence polarization | inhibition, % at 2.79 µM;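 active = inhibition above about 21% made by adding two undisclosed values, limit read from the data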
RBBP9 inhibitor: human RBBP9 inhibitors, primary screen, biochemical, fluorescence polarization, FP-Rh probe, HTS; recombinant RBBP9; inhibition, % at 7.94 µM; AID 1515, 2009; Serine hydrolase RBBP9 (Homo sapiens), O75884; 0.2% of 220,000 active;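 active = inhibition above the campaign mean of all tested compounds plus 3 SD, cut at about 14% in these data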;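 note: plate controls were DMSO wells with RBBP9 for no effect and wells lacking RBBP9 protein for full effect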
Target sequence (O75884 whole entry, looked up): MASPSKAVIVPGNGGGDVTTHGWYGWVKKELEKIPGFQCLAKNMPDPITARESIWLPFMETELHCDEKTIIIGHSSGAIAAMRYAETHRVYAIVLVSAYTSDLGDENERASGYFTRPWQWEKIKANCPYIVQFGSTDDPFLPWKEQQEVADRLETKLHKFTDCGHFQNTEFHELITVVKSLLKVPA
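Test system – recombinant human RBBP9 · Input – RBBP9 2.5 µM in dispensing solution, pre-mixing · Medium – Tris buffer pH 8.0, NaCl, Pluronic · Schedule – preincubation 30 min plus labeling 45 min at 25 °C · Measured by – fluorescence polarization · Measure – % inhibition · Controls – DMSO and no-protein wells · Replicates – one well per compound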
PME-1 inh: PME-1 inhibitors via competitive probe labeling, primary screen, biochemical, fluorescence polarization, FP-Rh probe, HTS; Protein phosphatase methylesterase 1 (Homo sapiens), Q9Y570; recombinant PME-1; inhibition, % at 5.9 µM; 0.53% of 320,000 active;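 active = inhibition above the campaign mean of all compounds plus 3 SD, cut at about 26% in these data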;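 note: competitive labeling of PME-1 active site by serine hydrolase directed probe; 0% = PME-1 with DMSO and 100% = wells lacking PME-1 enzyme; inhibitors block probe labeling so polarization falls and inhibition rises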
GSTO1 counter: inhibitors of recombinant GSTO1, primary screen, counter-screen for RBBP9 inhibitor project, biochemical, fluorescence polarization; activity-based probe fluorescence polarization; inhibition, % at 5.96 µM; 1.1% of 300,000 active; AID 1974, 2009;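 active = inhibition above the campaign mean inhibition plus 3 SD, cut at about 35% in these data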;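 note: 0% = GSTO1-1 with DMSO and 100% = wells lacking GSTO1-1 enzyme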
Target sequence (P78417 whole entry, looked up): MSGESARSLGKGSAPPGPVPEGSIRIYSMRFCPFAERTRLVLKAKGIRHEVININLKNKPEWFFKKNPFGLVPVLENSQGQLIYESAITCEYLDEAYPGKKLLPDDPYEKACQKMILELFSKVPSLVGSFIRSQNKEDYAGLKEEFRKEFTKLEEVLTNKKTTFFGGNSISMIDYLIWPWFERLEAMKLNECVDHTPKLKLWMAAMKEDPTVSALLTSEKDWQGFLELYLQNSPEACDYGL
PAD4 inh: human PAD4 inhibitors, primary screen, biochemical, fluorescence polarization, 1536-well format. Protein-arginine deiminase type-4 (Homo sapiens), Q9UM07. recombinant PAD4, RCA probe fluorescence polarization. inhibition, % at 6.36 µM. 0.41% of 330,000 active;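 active = percent inhibition above a cutoff equal to the mean of all tested compounds plus 3 SD, cut at about 15% in these data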;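 note: 0% = PAD4 with RCA probe and DMSO and 100% = probe without PAD4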
Starred values were filed as active, the others as inactive; . = not tested or not shown. Most compounds without a hit are left out; they make up all but 2.3% or so of the library.

SMILES	Fam108B counter	PRMT1 inh	RBBP9 inhibitor	PME-1 inh	GSTO1 counter	PAD4 inh
Brc1cc2c(cc1Br)OCCOCCOCCO2	0	-7	-8	1	37*	6
NC(=O)C1CCN(C2=C(NS(=O)(=O)c3ccc(Br)cc3)C(=O)c3ccccc3C2=O)CC1	2	3	.	7	35*	-14
O=C(CC(C(=O)O)c1ccc(F)cc1)c1ccc(Cl)cc1 (centres undefined)	-5	1	.	1	-4	-2
CC(=O)/C=C/n1c(=S)oc2ccccc21	2	23*	3	2	-2	4
C(=N/n1c2ccccc2c2ccccc21)/c1ccco1	0	2	-6	4	-3	-1
CC(=O)Nc1ccc(NC(=S)Nc2ccccc2)cc1	-1	1	-9	2	1	-1
CN(C)C(=O)c1cccc(-c2cccc(-c3nc(C(=O)NCc4ccccc4)cc4c3[C@H](CCO)N(S(=O)C(C)(C)C)C4)c2)c1 (some centres undefined)	.	0	.	.	.	.
CCc1ccc(N2C(=O)CC(NNc3nc4ccccc4s3)C2=O)cc1 (centres undefined)	-1	2	-2	1	38*	-12
O=[N+]([O-])c1ccccc1NC(=S)N/N=C/c1ccc(O)c(O)c1	12	8	-15	27*	50*	1
CC1=C(C(=O)OC(C)C)C(c2ccc(Cl)cc2)n2c(s/c(=C\c3ccc(OCC(=O)O)cc3)c2=O)=N1 (centres undefined)	.	13	.	.	.	.
CCC(=O)NC(c1cccs1)c1cc([N+](=O)[O-])c2cccnc2c1O (centres undefined)	10	3	-9	27*	-2	0
COC(=O)C1C(=O)OC(C)(C)C1C(C)C(=O)c1ccc(C)cc1C (centres undefined)	3	-2	6	0	4	-4
CCC(=O)OCOc1ccc(/C=C2/CCC(CN(C)C)C2=O)cc1 (centres undefined)	.	37*	.	.	.	.
COc1ccc([N+](=O)[O-])c(S(=O)(=O)c2ccccc2)n1	2	25*	4	6	-2	0
O=C1OC(c2cccs2)Sc2ccccc21 (centres undefined)	.	25*	.	.	.	.
COC(CN(C(=O)CCl)C(C(=O)NC1CCCCC1)c1ccccc1C)OC (centres undefined)	1	-3	1	-2	80*	2
Cc1ccc(N2CCN(S(=O)(=O)c3ccc(C)cc3)CC2)cc1	2	-2	.	-2	-1	3
Cc1ccc(CNC(=O)c2ccccc2NC(=O)CSc2nnnn2C)cc1	6	-1	-7	-1	37*	-3
Nc1ccc2[nH]ncc2c1	-2	-2	-1	-1	8	-11
C/C(=N/NC(=O)c1ccncc1)c1ccccc1	3	-2	.	7	4	0
N#C/C(=C/c1cn(-c2ccccc2)nc1-c1cccc(S(=O)(=O)N2CCOCC2)c1)C(=O)NCc1ccco1	3	23*	-2	1	-9	-3
CC(=O)Nc1ccc(C(=O)OCC(=O)N(c2ccccc2)C2CCS(=O)(=O)C2)cc1 (centres undefined)	.	-2	.	0	.	-1
CCCCCNC(=O)C(c1ccc(C(F)(F)F)cc1)n1c(=O)c(-c2ccco2)nc2ccccc21 (centres undefined)	.	25*	.	.	.	.
Brc1ccc(OCc2nc3ccccc3[nH]2)cc1	-1	0	.	-25	37*	-15
COc1ccc(C2C3=C(CC(C)(C)CC3=O)Nc3c2c(=O)[nH]c(=O)n3Cc2ccccc2)cc1OC (centres undefined)	1	-2	-15	-4	-7	-5
SMILES	Fam108B counter	PRMT1 inh	RBBP9 inhibitor	PME-1 inh	GSTO1 counter	PAD4 inh
COCCNC(=S)N1CCN(c2nc(-c3ccc(Cl)cc3)cs2)CC1	-1	-5	.	4	8	-5
Cc1nc(N/N=C/c2ccc(O)cc2)c2cnn(-c3ccccc3)c2n1	9	-3	1	18	-14	-1
CC1(C)CC2(CC(c3ccccc3F)c3ccc(O)c(O)c3O2)NC(=S)N1 (centres undefined)	1	18	-5	0	44*	-2
Cc1ccc(NC(=S)NNC(=S)Nc2ccc(C)cc2C)cc1	2	5	10	2	47*	3
O=C(CCc1ccccc1)c1ccc2c(c1)OCCCO2	2	3	-12	1	1	-2
Cc1ccc(Nc2nnc(SCC(=O)c3ccc(O)cc3O)s2)cc1	8	-1	.	37*	14	-8

Screening data deposited in PubChem by The Scripps Research Institute Molecular Screening Center.
